In ChEMBL document CHEMBL4334424, “The winding road of the uvaretin class of natural products: from total synthesis to bioactive agent discovery” (Medchemcomm, 2019):

How the values were obtained:
HeLa = assay: Cytotoxicity against human HeLa cells assessed as reduction in cell viability incubated for 72 hrs by alamar blue assay; type: functional, cell-based
Outline: (§1)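 Adherent cells were seeded at 1500 cells/well in 384-well plates and allowed 2–3 h to attach. Compounds in DMSO, diluted in media over 31.6 nM–200 μM, were tested in triplicate for 72 h continuous exposure at 37 °C, 5% CO2. Alamar Blue was added for the final 3 h and fluorescence read (ex 560/em 590 nm). IC50 was fitted from ≥3 independent experiments.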

U-937 = assay: Cytotoxicity against human U937 cells assessed as reduction in cell viability incubated for 72 hrs by alamar blue assay; type: functional, cell-based; settings: U-937, 72 h
Outline: (§2)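 Suspension cells (2200/well, 384-well) were added directly onto compound in media with no attachment period. Compounds spanned 31.6 nM–200 μM in triplicate, with 72 h exposure at 37 °C, 5% CO2. Alamar Blue was added for the last 3 h and fluorescence read (ex 560/em 590 nm). IC50 came from ≥3 independent experiments.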

A549 = assay: Cytotoxicity against human A549 cells assessed as reduction in cell viability incubated for 72 hrs by alamar blue assay; type: functional, cell-based; settings: A549, 72 h; outline: as §1
MIA PaCa-2 [1] = assay: Cytotoxicity against human MIAPaCa2 cells assessed as reduction in cell viability incubated for 72 hrs by alamar blue assay; type: functional, cell-based; settings: MIA PaCa-2, 72 h; outline: as §1
REH [2] = assay: Cytotoxicity against human REH cells assessed as reduction in cell viability incubated for 72 hrs by alamar blue assay; type: functional, cell-based; outline: as §2
HCT-116 = assay: Cytotoxicity against human HCT116 cells assessed as reduction in cell viability incubated for 72 hrs by alamar blue assay; type: functional, cell-based; settings: HCT-116, 72 h; outline: as §1
MIA PaCa-2 [3] = assay: Cytotoxicity against human MIAPaCa2 cells assessed as cell viability at 2.5 uM incubated for 72 hrs in presence of 10 uM 6TP by alamar blue assay (reference value: 6.9 %); type: functional
Outline: (§3)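 Combination assay in 96-well plates with 100 μL final volume and 1% DMSO. Two test-compound concentrations were crossed with five 6TP concentrations, then cells were added (4000/well adherent, 7000/well suspension). Plates ran 72 h at 37 °C, 5% CO2, with Alamar Blue viability read-out and ≥3 independent experiments. Combination index was calculated by the Chou–Talalay method.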

MIA PaCa-2 [4] = assay: Cytotoxicity against human MIAPaCa2 cells assessed as cell viability at 2.5 uM incubated for 72 hrs in presence of 25 uM 6TP by alamar blue assay (reference value: 6.4 %); type: functional; outline: as §3
MIA PaCa-2 [5] = assay: Cytotoxicity against human MIAPaCa2 cells assessed as cell viability at 2.5 uM incubated for 72 hrs in presence of 50 uM 6TP by alamar blue assay (reference value: 13.8 %); type: functional; outline: as §3
MIA PaCa-2 [6] = assay: Cytotoxicity against human MIAPaCa2 cells assessed as cell viability at 2.5 uM incubated for 72 hrs in presence of 100 uM 6TP by alamar blue assay (reference value: 30.7 %); type: functional; outline: as §3
MIA PaCa-2 [7] = assay: Cytotoxicity against human MIAPaCa2 cells assessed as cell viability at 5 uM incubated for 72 hrs in presence of 10 uM 6TP by alamar blue assay (reference value: 6.9 %); type: functional; outline: as §3
MIA PaCa-2 [8] = assay: Cytotoxicity against human MIAPaCa2 cells assessed as cell viability at 5 uM incubated for 72 hrs in presence of 25 uM 6TP by alamar blue assay (reference value: 6.4 %); type: functional; outline: as §3
MIA PaCa-2 [9] = assay: Cytotoxicity against human MIAPaCa2 cells assessed as cell viability at 5 uM incubated for 72 hrs in presence of 50 uM 6TP by alamar blue assay (reference value: 13.8 %); type: functional; outline: as §3
MIA PaCa-2 [10] = assay: Cytotoxicity against human MIAPaCa2 cells assessed as cell viability at 5 uM incubated for 72 hrs in presence of 100 uM 6TP by alamar blue assay (reference value: 30.7 %); type: functional; outline: as §3
REH [11] = assay: Cytotoxicity against human REH cells assessed as cell viability at 2.5 uM incubated for 72 hrs in presence of 10 uM 6TP by alamar blue assay (reference value: 10.8 %); type: functional; outline: as §3
REH [12] = assay: Cytotoxicity against human REH cells assessed as cell viability at 2.5 uM incubated for 72 hrs in presence of 25 uM 6TP by alamar blue assay (reference value: 12.2 %); type: functional; outline: as §3
REH [13] = assay: Cytotoxicity against human REH cells assessed as cell viability at 2.5 uM incubated for 72 hrs in presence of 50 uM 6TP by alamar blue assay (reference value: 21.9 %); type: functional; outline: as §3
REH [14] = assay: Cytotoxicity against human REH cells assessed as cell viability at 2.5 uM incubated for 72 hrs in presence of 100 uM 6TP by alamar blue assay (reference value: 49.5 %); type: functional; outline: as §3
REH [15] = assay: Cytotoxicity against human REH cells assessed as cell viability at 5 uM incubated for 72 hrs in presence of 10 uM 6TP by alamar blue assay (reference value: 10.8 %); type: functional; outline: as §3
REH [16] = assay: Cytotoxicity against human REH cells assessed as cell viability at 5 uM incubated for 72 hrs in presence of 25 uM 6TP by alamar blue assay (reference value: 12.2 %); type: functional; outline: as §3
REH [17] = assay: Cytotoxicity against human REH cells assessed as cell viability at 5 uM incubated for 72 hrs in presence of 50 uM 6TP by alamar blue assay (reference value: 21.9 %); type: functional; outline: as §3
REH [18] = assay: Cytotoxicity against human REH cells assessed as cell viability at 5 uM incubated for 72 hrs in presence of 100 uM 6TP by alamar blue assay (reference value: 49.5 %); type: functional; outline: as §3
MIA PaCa-2 [19] = assay: Cytotoxicity against human MIAPaCa2 cells assessed as combinational index at 2.5 uM incubated for 72 hrs in presence of 25 uM 6TP by alamar blue assay; type: functional; outline: as §3
MIA PaCa-2 [20] = assay: Cytotoxicity against human MIAPaCa2 cells assessed as combinational index at 2.5 uM incubated for 72 hrs in presence of 50 uM 6TP by alamar blue assay; type: functional; outline: as §3
MIA PaCa-2 [21] = assay: Cytotoxicity against human MIAPaCa2 cells assessed as combinational index at 2.5 uM incubated for 72 hrs in presence of 100 uM 6TP by alamar blue assay; type: functional; outline: as §3
MIA PaCa-2 [22] = assay: Cytotoxicity against human MIAPaCa2 cells assessed as combinational index at 2.5 uM incubated for 72 hrs in presence of 200 uM 6TP by alamar blue assay; type: functional; outline: as §3
MIA PaCa-2 [23] = assay: Cytotoxicity against human MIAPaCa2 cells assessed as combinational index at 5 uM incubated for 72 hrs in presence of 25 uM 6TP by alamar blue assay; type: functional; outline: as §3
MIA PaCa-2 [24] = assay: Cytotoxicity against human MIAPaCa2 cells assessed as combinational index at 5 uM incubated for 72 hrs in presence of 50 uM 6TP by alamar blue assay; type: functional; outline: as §3
MIA PaCa-2 [25] = assay: Cytotoxicity against human MIAPaCa2 cells assessed as combinational index at 5 uM incubated for 72 hrs in presence of 100 uM 6TP by alamar blue assay; type: functional; outline: as §3
MIA PaCa-2 [26] = assay: Cytotoxicity against human MIAPaCa2 cells assessed as combinational index at 5 uM incubated for 72 hrs in presence of 200 uM 6TP by alamar blue assay; type: functional; outline: as §3
MIA PaCa-2 [27] = assay: Cytotoxicity against human MIAPaCa2 cells assessed as cell viability at 2.5 uM incubated for 72 hrs by alamar blue assay (reference value: 0 %); type: functional; settings: MIA PaCa-2, 72 h, read-out: Activity; outline: as §3
MIA PaCa-2 [28] = assay: Cytotoxicity against human MIAPaCa2 cells assessed as cell viability at 5 uM incubated for 72 hrs by alamar blue assay (reference value: 0 %); type: functional; settings: MIA PaCa-2, 72 h, read-out: Activity; outline: as §3
REH [29] = assay: Cytotoxicity against human REH cells assessed as cell viability at 2.5 uM incubated for 72 hrs by alamar blue assay (reference value: 0 %); type: functional; settings: read-out: Activity; outline: as §3
REH [30] = assay: Cytotoxicity against human REH cells assessed as cell viability at 5 uM incubated for 72 hrs by alamar blue assay (reference value: 0 %); type: functional; settings: read-out: Activity; outline: as §3
REH [31] = assay: Cytotoxicity against human REH cells assessed as combinational index at 2.5 uM incubated for 72 hrs in presence of 25 uM 6TP by alamar blue assay; type: functional; outline: as §3
REH [32] = assay: Cytotoxicity against human REH cells assessed as combinational index at 2.5 uM incubated for 72 hrs in presence of 50 uM 6TP by alamar blue assay; type: functional; outline: as §3
REH [33] = assay: Cytotoxicity against human REH cells assessed as combinational index at 2.5 uM incubated for 72 hrs in presence of 100 uM 6TP by alamar blue assay; type: functional; outline: as §3
REH [34] = assay: Cytotoxicity against human REH cells assessed as combinational index at 2.5 uM incubated for 72 hrs in presence of 200 uM 6TP by alamar blue assay; type: functional; outline: as §3
REH [35] = assay: Cytotoxicity against human REH cells assessed as combinational index at 5 uM incubated for 72 hrs in presence of 25 uM 6TP by alamar blue assay; type: functional; outline: as §3
REH [36] = assay: Cytotoxicity against human REH cells assessed as combinational index at 5 uM incubated for 72 hrs in presence of 50 uM 6TP by alamar blue assay; type: functional; outline: as §3
REH [37] = assay: Cytotoxicity against human REH cells assessed as combinational index at 5 uM incubated for 72 hrs in presence of 100 uM 6TP by alamar blue assay; type: functional; outline: as §3
REH [38] = assay: Cytotoxicity against human REH cells assessed as combinational index at 5 uM incubated for 72 hrs in presence of 200 uM 6TP by alamar blue assay; type: functional; outline: as §3

COCOc1cc(OC)c(C(=O)/C=C/c2ccccc2)c(OCOC)c1
IC50 (HeLa): 9.7 µM
IC50 (U-937): 5.9 µM
IC50 (A549): 4.2 µM
IC50 (MIA PaCa-2 [1]): 2.2 µM
IC50 (REH [2]): 9.2 µM
IC50 (HCT-116): > 20 µM
Activity (MIA PaCa-2 [3]): 16.5%
Activity (MIA PaCa-2 [4]): 18.6%
Activity (MIA PaCa-2 [5]): 25.1%
Activity (MIA PaCa-2 [6]): 49.1%
Activity (MIA PaCa-2 [7]): 25.4%
Activity (MIA PaCa-2 [8]): 30%
Activity (MIA PaCa-2 [9]): 40.8%
Activity (MIA PaCa-2 [10]): 61.2%
Activity (REH [11]): 11.1%
Activity (REH [12]): 13.5%
Activity (REH [13]): 22.1%
Activity (REH [14]): 51%
Activity (REH [15]): 12.7%
Activity (REH [16]): 19.1%
Activity (REH [17]): 26.1%
Activity (REH [18]): 51%
CI (MIA PaCa-2 [19]): 0.67
CI (MIA PaCa-2 [20]): 0.79
CI (MIA PaCa-2 [21]): 0.72
CI (MIA PaCa-2 [22]): 0.31
CI (MIA PaCa-2 [23]): 0.55
CI (MIA PaCa-2 [24]): 0.51
CI (MIA PaCa-2 [25]): 0.36
CI (MIA PaCa-2 [26]): 0.19
viability at 2.5 µM (MIA PaCa-2 [27]): 10.2%
viability at 5 µM (MIA PaCa-2 [28]): 16.2%
viability at 2.5 µM (REH [29]): 8.1%
viability at 5 µM (REH [30]): 9%
CI (REH [31]): 0.81
CI (REH [32]): 1.36
CI (REH [33]): 1.36
CI (REH [34]): 0.63
CI (REH [35]): 0.67
CI (REH [36]): 0.84
CI (REH [37]): 1.06
CI (REH [38]): 0.64
